According to publication PMC3808079 (Oncogene, 2012):
Ends that are not written are not given here.

How the values were obtained:
LN229 cells [1] = assay: Colony formation assay; type: cell-based, human; details: Figure 6e; for Colony numbers: drug alone, soft agar, 2 weeks
Method in brief: (§1)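 Soft-agar assay: 50 000 cells per well in 0.4% agar with 10% FBS in DMEM, plated over a 0.6% agar base, with test peptide, drug or vehicle. Combinations used various doses of the test peptide with TMZ or BCNU. Cells grew 2 weeks at 37 °C. Colonies were stained with MTT, counted and normalized to vehicle (%). Mean±s.d.; Student's t-test.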

LN-Z308 cells [2] = assay: Cell viability assay; type: cell-based, human
Method in brief: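 Cells (5 × 10^3/well) grown in DMEM/10% FBS were seeded in 96-well plates. Next day, medium was replaced with fresh medium containing test peptides (50 μM) or vehicle, for 16 h at 37 °C. For combinations, cells got various concentrations of the test peptide with TMZ (25 μM) or BCNU (50 μM). Viability was read by MTT. Mean±s.d., 3–4 independent experiments; Student's t-test.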

LN-Z308 cells [3] = assay: Colony formation assay; type: cell-based, human; details: for Colony numbers: drug alone, soft agar, 2 weeks
Method in brief: as §1

PIKE-A/Akt interaction [4] = target: T1, PIKE-A/Akt interaction (Homo sapiens, UniProt P31749+Q99490); assay: In vitro binding assay, GST-PIKE-A; details: short synthetic peptides; Figure 5b
Method in brief: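 Purified recombinant GST-PIKE-A (a.a. 1–356) was bound to glutathione beads and incubated, with test peptides, with lysates of HEK293 cells transfected with HA-Akt, 3 h at 4 °C. Bead-bound proteins were run on 10% SDS-PAGE and immunoblotted with anti-HA. GST proteins were verified by Coomassie staining.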

LN-Z308 cells [5] = assay: Transwell; type: cell-based, human; details: synthetic peptide 50 μM, 16 h, Figure 6c
Method in brief: (§2)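 Cells (1 × 10^5/well) were seeded in six-well plates and treated with test peptides (50 μM) for 16 h. Invasion through Matrigel was measured in a transwell system (8 μm pore polycarbonate membrane). Mean±s.d. of 3–4 independent experiments; Student's t-test.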

[6] = test system: Akt signaling in LN-Z308 cells; assay: Immunoblotting of Akt phosphorylation and downstream signaling; type: cell-based, human; details: peptide-treated cell lysates, dose-dependent, immunoblot, Figure 7b
LN-Z308 cells [7] = assay: Cell migration, wound-healing assay; type: cell-based, human; details: synthetic peptide 50 μM, 10 h, Figure 6b
Method in brief: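 LN-Z308 monolayers were grown to confluence in six-well plates and scratched with a pipette tip, then washed to remove nonadherent cells. Medium containing test peptides (50 μM) or DMSO was added at 0 h, and cells were incubated 10 h. Wound area was imaged by light microscopy. % wound healed = 100-[(final area/initial area) × 100%]. Mean±s.d. of three or four independent experiments; Student's t-test.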

LN229 cells [8] = assay: Transwell; type: cell-based, human; details: synthetic peptide 50 μM, 16 h, Figure 6c
Method in brief: as §2

PIKE-A/Akt interaction [9] = target: T1, PIKE-A/Akt interaction; type: binding
Method in brief: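 HEK293 cells were co-transfected with GST-PIKE-A and HA-Akt. After 40 h, lysates were collected and GST-PIKE-A was pulled down on glutathione beads in the presence of test peptides. Bound HA-Akt was detected by anti-HA immunoblot. GST-PIKE-A was verified with anti-GST-HRP.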

[10] = test system: PIKE-A/Akt interaction in HEK293 cells; assay: GST pull-down from co-transfected HEK293 cells treated with synthetic peptides; type: cell-based; details: sp2 50 μM, Figure 5f
Method in brief: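 HEK293 cells were co-transfected with GST-PIKE-A and HA-Akt, then treated with 50 μM test peptide in culture medium for various times up to 24 h. GST-PIKE-A was pulled down on glutathione beads, and associated HA-Akt was detected by anti-HA immunoblot.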

LN229 cells [11] = assay: Cell viability assay; type: cell-based, human
PIKE-A/Akt interaction [12] = target: T1, PIKE-A/Akt interaction; assay: ELISA-based protein interaction assay; type: binding; details: peptide 10 μM; Figure 5c
[13] = sp2 various concentrations + TMZ 25 μM, 16 h, Figure 6d
[14] = synthetic peptide 50 μM, 16 h, Figure 6a
[15] = various concentrations of sp2, 16 h, Figure 6d

T1 sequence (Q99490 1-836 isoform Q99490-2): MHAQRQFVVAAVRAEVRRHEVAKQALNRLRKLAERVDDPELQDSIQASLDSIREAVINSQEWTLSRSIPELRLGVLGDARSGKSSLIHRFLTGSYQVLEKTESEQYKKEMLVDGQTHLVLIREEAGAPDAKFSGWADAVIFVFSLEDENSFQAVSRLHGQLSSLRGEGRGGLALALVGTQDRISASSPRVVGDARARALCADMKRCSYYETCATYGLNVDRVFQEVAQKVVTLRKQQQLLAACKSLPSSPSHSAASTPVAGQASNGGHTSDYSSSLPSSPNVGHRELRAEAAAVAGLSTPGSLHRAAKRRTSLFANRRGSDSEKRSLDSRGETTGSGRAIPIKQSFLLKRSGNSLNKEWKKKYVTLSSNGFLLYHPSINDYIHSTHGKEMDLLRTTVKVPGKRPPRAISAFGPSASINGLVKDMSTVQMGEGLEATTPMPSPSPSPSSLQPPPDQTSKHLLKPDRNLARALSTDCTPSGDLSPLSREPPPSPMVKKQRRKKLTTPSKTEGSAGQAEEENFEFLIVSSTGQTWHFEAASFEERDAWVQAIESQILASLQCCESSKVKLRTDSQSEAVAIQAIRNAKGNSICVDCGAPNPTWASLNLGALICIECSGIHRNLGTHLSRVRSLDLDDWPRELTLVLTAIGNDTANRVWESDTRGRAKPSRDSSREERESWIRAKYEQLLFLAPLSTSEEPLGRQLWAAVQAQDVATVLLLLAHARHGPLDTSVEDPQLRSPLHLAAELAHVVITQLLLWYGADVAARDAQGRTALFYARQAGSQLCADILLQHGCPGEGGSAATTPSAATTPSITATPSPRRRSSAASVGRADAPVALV
T1 sequence (P31749 whole entry): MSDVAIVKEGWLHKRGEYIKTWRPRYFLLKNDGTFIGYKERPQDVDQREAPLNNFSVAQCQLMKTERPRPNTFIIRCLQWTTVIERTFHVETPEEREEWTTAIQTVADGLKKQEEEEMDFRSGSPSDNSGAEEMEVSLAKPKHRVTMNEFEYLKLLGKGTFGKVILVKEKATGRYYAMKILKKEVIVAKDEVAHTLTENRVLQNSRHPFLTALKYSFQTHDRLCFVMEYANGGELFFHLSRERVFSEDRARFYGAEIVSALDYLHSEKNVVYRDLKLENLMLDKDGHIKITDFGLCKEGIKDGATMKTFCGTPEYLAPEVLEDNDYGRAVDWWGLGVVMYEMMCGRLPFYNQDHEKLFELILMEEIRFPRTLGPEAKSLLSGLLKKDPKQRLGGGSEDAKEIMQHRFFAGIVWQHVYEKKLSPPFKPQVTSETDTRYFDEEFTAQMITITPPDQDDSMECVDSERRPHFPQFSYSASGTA

Compound: PELRLGVL [sp2]
- Colony formation inhibitory effect of TMZ and BCNU on co-treatment with sp2 (LN229 cells [1]; sp2 + TMZ or BCNU): additive trend also applied
- Cell viability (MTT), co-treatment of sp2 with TMZ (LN-Z308 cells [2]; [13]): additive effect
- Cell viability (MTT) (LN-Z308 cells [2]; [14]): selectively decreased LN-Z308 cell viability
- Cell viability (MTT), sp2 alone (LN-Z308 cells [2]; [15]): suppressive activity of sp2 on LN-Z308 cell viability, which occurred in a dose-dependent manner
- Colony formation inhibitory effect of TMZ and BCNU on co-treatment with sp2 (LN-Z308 cells [3]; 50 μM sp2 + TMZ or BCNU, Figure 6e): substantially increased
- Colony formation, sp2 (LN-Z308 cells [3]; summary statement of Figure 6): strongly inhibits
- Interaction between a fragment of PIKE-A (1–356 a.a.) and Akt (PIKE-A/Akt interaction [4]): decreased the interaction
- Invasive activity (LN-Z308 cells [5]): strongly inhibited the invasive activity
- Akt T308 and S473 phosphorylation [6]: diminished
- Cell migration (LN-Z308 cells [7]): strongly inhibits
- Invasive activity (LN229 cells [8]): strongly inhibited the invasive activity
- Inhibitory effect on the PIKE-A/Akt interaction, GST pull-down (PIKE-A/Akt interaction [9]; GST pull-down as in Figure 2, Figure 5e): inhibited the binding
- Inhibition of PIKE-A binding to Akt at 24 h ([10]; 24 h in cell culture medium): lost its suppressive activity
- Time at which inhibition of PIKE-A binding to Akt was seen ([10]; time course): 4 h
- Time of peak inhibition of PIKE-A binding to Akt ([10]; time course): 16 h
- Cell viability (MTT), co-treatment of sp2 with TMZ (LN229 cells [11]; [13]): inhibitory trend was similar
- Cell viability (MTT) (LN229 cells [11]; [14]): not in LN229 cells
- Cell viability (MTT), sp2 alone (LN229 cells [11]; [15]): not as evident as in LN-Z308 cells

Compound: LKKDPK [sp9]
- Interaction between a fragment of PIKE-A (1–356 a.a.) and Akt (PIKE-A/Akt interaction [4]): decreased the interaction

Compound: DARSGKSSLIHRFLTGSYQ [PP2]
- Disruption of the interaction between PIKE-A and Akt (ELISA, RLU) (PIKE-A/Akt interaction [12]): failed to block the PIKE-A/Akt interaction
- Inhibition of the PIKE-A/Akt interaction, GST pull-down (PIKE-A/Akt interaction [9]; peptide up to 10 μM, Figure 2f): did not demonstrate an inhibitory effect

Compound: Cn1nnc2c(C(N)=O)ncn2c1=O [TMZ, temozolomide, reference compound]
- Colony numbers (LN229 cells [1]): decreased the colony numbers
- Cell viability (MTT) (LN-Z308 cells [2]; TMZ 25 μM, 16 h, Figure 6d): potently decreased
- Colony numbers (LN-Z308 cells [3]; Figure 6e): decreased the colony numbers
- Cell viability (MTT) (LN229 cells [11]; TMZ 25 μM, 16 h, Figure 6d): potently decreased
- Cell viability (MTT) (LN229 cells [11]; TMZ 25 μM, 24 h, compared with vehicle, Figure 4c): modest effect in repressing LN229 cell viability

Compound: O=NN(CCCl)C(=O)NCCCl [BCNU, Carmustine, reference compound]
- Colony numbers (LN229 cells [1]): decreased the colony numbers
- Colony numbers (LN-Z308 cells [3]; Figure 6e): decreased the colony numbers
- Cell viability (MTT) (LN229 cells [11]; BCNU 50 μM, 24 h, after 40 h plasmid transfection, Figure 4c): reduced cell viability regardless of peptide transfection

Compound: DARSG [sp4]
- Cell viability (MTT) (LN-Z308 cells [2]; [14]): no effect
- Interaction between a fragment of PIKE-A (1–356 a.a.) and Akt (PIKE-A/Akt interaction [4]): decreased the interaction
- Invasive activity (LN-Z308 cells [5]): did not significantly affect
- Disruption of the interaction between PIKE-A and Akt (ELISA, RLU) (PIKE-A/Akt interaction [12]): failed to block the PIKE-A/Akt interaction
- Akt T308 and S473 phosphorylation [6]: no effect on Akt phosphorylation
- Invasive activity (LN229 cells [8]): did not significantly affect

Compound: TGSYQ [sp6]
- Cell viability (MTT) (LN-Z308 cells [2]; [14]): selectively decreased LN-Z308 cell viability
- Interaction between a fragment of PIKE-A (1–356 a.a.) and Akt (PIKE-A/Akt interaction [4]): decreased the interaction
- Invasive activity (LN-Z308 cells [5]): did not significantly affect
- Disruption of the interaction between PIKE-A and Akt (ELISA, RLU) (PIKE-A/Akt interaction [12]): failed to block the PIKE-A/Akt interaction
- Invasive activity (LN229 cells [8]): did not significantly affect
- Cell viability (MTT) (LN229 cells [11]; [14]): not in LN229 cells
